For experiment [1], the target named is T1, Tyrosine-protein phosphatase non-receptor type 11 (Homo sapiens) (UniProt Q06124).
T1 sequence (whole entry): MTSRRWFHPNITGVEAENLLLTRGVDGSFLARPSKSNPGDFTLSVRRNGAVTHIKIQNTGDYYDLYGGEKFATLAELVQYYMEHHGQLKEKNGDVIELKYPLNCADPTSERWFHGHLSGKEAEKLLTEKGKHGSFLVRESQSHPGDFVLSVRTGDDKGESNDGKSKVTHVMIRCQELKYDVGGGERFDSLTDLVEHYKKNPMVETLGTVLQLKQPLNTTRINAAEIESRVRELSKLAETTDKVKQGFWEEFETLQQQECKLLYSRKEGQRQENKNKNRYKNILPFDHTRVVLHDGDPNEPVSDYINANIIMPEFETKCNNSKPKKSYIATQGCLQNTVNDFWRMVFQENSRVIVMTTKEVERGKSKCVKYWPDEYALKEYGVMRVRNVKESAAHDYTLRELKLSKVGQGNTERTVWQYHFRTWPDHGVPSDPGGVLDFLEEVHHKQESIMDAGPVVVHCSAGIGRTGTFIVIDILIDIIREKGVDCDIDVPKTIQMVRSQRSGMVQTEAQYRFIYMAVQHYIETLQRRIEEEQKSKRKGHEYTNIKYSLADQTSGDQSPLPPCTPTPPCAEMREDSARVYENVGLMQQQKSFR
Kind of experiment: Stable inhibition of human wild-type full length SHP2 at 5 to 20 uM using H-Glu-Phe-pTyr-Ala-Glu-Val-Gly-Arg-Ser-ProPro-Asp-Pro-Ala-Lys as substrate followed by 3 times wash out with phosphate buffer by phosphatase assay.

For experiment [2], the target named is T2, Tyrosine-protein phosphatase non-receptor type 11 (Mus musculus) (UniProt P35235).
T2 sequence (whole entry): T1 sequence (whole entry) with M450V, A550V, K590R
The experiment in a line: Inhibition of SHP2 in mouse Ba/F3 cells assessed as reduction in IL3-stimulated JAK2 phosphorylation pretreated for 4 hrs followed by IL3 stimulation and measured after 5 to 60 mins by Western blot analysis. The experiment is classed as cell-based. The procedure, abridged: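 Ba/F3 cells starved overnight in serum- and cytokine-free RPMI1640. Treated with 20 µM compound for 4 h, then IL-3 (2 ng/mL) for the indicated times. RIPA lysates (50 µg) immunoblotted for p-Erk, p-Akt, p-Jak2 and p-Stat5, then reprobed for total proteins. Representative of three experiments.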
Background: In western blotting, separated proteins are transferred to a membrane and probed.

The test system of experiment [3] is T3, Tyrosine-protein phosphatase non-receptor type 11 (Homo sapiens), Q06124 [E76K].
T3 sequence (whole entry): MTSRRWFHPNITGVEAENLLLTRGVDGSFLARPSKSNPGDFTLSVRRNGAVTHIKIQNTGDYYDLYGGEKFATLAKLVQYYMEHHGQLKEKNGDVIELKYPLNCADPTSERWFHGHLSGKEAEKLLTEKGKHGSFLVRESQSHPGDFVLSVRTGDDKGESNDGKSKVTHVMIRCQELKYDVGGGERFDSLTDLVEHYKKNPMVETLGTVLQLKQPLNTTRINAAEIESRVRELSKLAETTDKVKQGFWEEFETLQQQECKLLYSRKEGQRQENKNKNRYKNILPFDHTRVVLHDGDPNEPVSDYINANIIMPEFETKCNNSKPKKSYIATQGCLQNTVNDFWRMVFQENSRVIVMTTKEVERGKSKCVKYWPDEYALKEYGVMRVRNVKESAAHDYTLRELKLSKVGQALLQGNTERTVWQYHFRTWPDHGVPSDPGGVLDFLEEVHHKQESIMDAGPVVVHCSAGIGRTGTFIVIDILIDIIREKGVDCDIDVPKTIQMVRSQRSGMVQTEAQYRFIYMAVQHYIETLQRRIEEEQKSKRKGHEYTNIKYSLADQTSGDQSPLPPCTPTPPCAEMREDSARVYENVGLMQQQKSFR
Kind of experiment: Inhibition of Ptpn11 E76K mutant in bone marrow cells isolated from JMML patient assessed as inhibition of GM-CSF-induced colony forming units at 1.25 to 5 uM after 14 days by inverted microscopy. The experiment is classed as cell-based. The essentials: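 JMML patient splenocytes, marrow or blood cells (PTPN11 E76K/+), 5×10⁴ cells/mL, with healthy apheresis controls. Plated in 0.9% methylcellulose IMDM with 30% FBS, glutamine, β-mercaptoethanol and GM-CSF 1.0 ng/mL, plus compound or DMSO. Myeloid colonies counted at 14 days, 37 °C, 5% CO2, normalized to DMSO.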

Experiment [4] addresses T1, Tyrosine-protein phosphatase non-receptor type 11 (Homo sapiens). Kind of experiment: Binding affinity to His-tagged SHP2 (unknown origin) assessed as melting temperature at 10 uM measured every 50 secs by thermal shift assay (reference value: 43.5 +/- 0.95 degC).
Experiment [5] concerns the target T2, Tyrosine-protein phosphatase non-receptor type 11 (Mus musculus). Kind of experiment: Inhibition of PTPN11 in PTPN11-expressing mouse embryonic fibroblasts assessed as inhibition of cell growth at 6 uM after 24 to 72 hrs by cell proliferation-based assay. The procedure, abridged:
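Ptpn11 fl/fl and Ptpn11 +/+ MEFs, both Ade-Cre+, infected with adeno-Cre, then given 6 µM compound or DMSO. Growth measured at 24, 48 and 72 h by One Solution proliferation assay. SHP2 loss confirmed by immunoblot. Triplicates from one of three experiments.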

Experiment [6] addresses T1, Tyrosine-protein phosphatase non-receptor type 11 (Homo sapiens). Kind of experiment: Inhibition of human wild-type full length SHP2 at 20 uM using H-Glu-Phe-pTyr-Ala-Glu-Val-Gly-Arg-Ser-ProPro-Asp-Pro-Ala-Lys as substrate in presence of 0.001% Triton X.

This note sets out measurements from ChEMBL document CHEMBL4422612, “Small Molecule Inhibitor that Stabilizes the Autoinhibited Conformation of the Oncogenic Tyrosine Phosphatase SHP2” (J Med Chem, 2019).

Residue numbers refer to the chain shown, from its start. Active and inactive are the calls of the source. No cut-off for these calls is given here.

Usually Tm stands for the temperature at which the thermal transition is half complete.

In the case of `CCOc1cc(O)c(C(=O)/C=C/c2ccc(Cl)cc2Cl)cc1CN1CCC=C(n2c(=O)[nH]c3ccccc32)C1`, the inhibition result in experiment [1], in experiment [3] and in experiment [6] was “Active” in each case. In addition, the inhibition result in experiment [2] was “Dose-dependent effect”. Besides, in experiment [4], the Tm worked out at 47.2 °C. Further, in experiment [5], the “growth inhibition (GI)” value is “Active”.
